Assay results from ChEMBL document CHEMBL1145173, “Stereoselective synthesis of [L-Arg-L/D-3-(2-naphthyl)alanine]-type (E)-alkene dipeptide isosteres and its application to the synthesis and biological evaluation of pseudopeptide analogues of the CXCR4 antagonist FC131” (J Med Chem, 2005).
pEC50, pIC50: −log10 of the molar value. Where a SMILES comes first, the peptide text is derived from it.

What was measured:
MT4 [1] = experiment: Cytotoxic concentration against the mock infected MT-4 cells; type: functional; conditions: Homo sapiens
How it was run: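 MT-4 cells (RPMI 1640, 10% heat-inactivated FCS, penicillin/streptomycin) without virus, 1.5×10^4 cells/well, exposed to graded compound concentrations for 5 days at 37 °C in CO₂; viable cells counted by MTT method; CC₅₀ from loss of viability; mean of at least three independent experiments.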

MT4 [2] = experiment: Effective concentration against HIV-induced cytopathogenicity in MT-4 cells; type: functional, cell-based; conditions: Homo sapiens
[3] = target: C-X-C chemokine receptor type 4 (Homo sapiens, UniProt P61073); experiment: Inhibition of [125I]SDF-1 binding to C-X-C chemokine receptor type 4 expressed in CHO cells; type: cell-based
Sequence of C-X-C chemokine receptor type 4 (P61073 whole entry): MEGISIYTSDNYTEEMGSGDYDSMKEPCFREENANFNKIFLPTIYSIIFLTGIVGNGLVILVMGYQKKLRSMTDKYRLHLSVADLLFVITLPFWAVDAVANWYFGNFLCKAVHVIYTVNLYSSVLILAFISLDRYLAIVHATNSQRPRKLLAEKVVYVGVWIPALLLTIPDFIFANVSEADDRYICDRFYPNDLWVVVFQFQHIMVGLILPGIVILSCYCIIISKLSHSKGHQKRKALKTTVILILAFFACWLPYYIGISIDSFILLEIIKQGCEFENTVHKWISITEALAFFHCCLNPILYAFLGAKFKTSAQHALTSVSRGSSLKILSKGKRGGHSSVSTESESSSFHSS

pIC50 [3]	Compound	CC50 (MT4 [1]) [µM]	pEC50 (MT4 [2])
–	N=C(N)NCCC[C@@H]1NC(=O)[C@@H](Cc2ccc(O)cc2)NC(=O)CNC(=O)[C@@H](Cc2ccc3ccccc3c2)NC(=O)[C@H](CCCN=C(N)N)NC1=O	> 100	5.72
8.41	NCCCC[C@@H]1NC(=O)[C@H](CCCN=C(N)N)NC(=O)[C@H](Cc2ccc(O)cc2)NC(=O)[C@@H](NC(=O)[C@H](Cc2ccc3ccccc3c2)NC(=O)[C@H](CCCN=C(N)N)NC(=O)[C@@H](N)CCCN=C(N)N)CSSC[C@@H](C(=O)N[C@@H](CCCN=C(N)N)C(=O)O)NC(=O)[C@H](CCCNC(N)=O)NC(=O)[C@H](CCCN=C(N)N)NC(=O)[C@H](Cc2ccc(O)cc2)NC(=O)[C@@H]2CCCN2C(=O)[C@@H](CCCCN)NC1=O (HELM PEPTIDE1{R.R.[O=C([C@H](Cc1ccc2ccccc2c1)N[*:1])[*:2]].C.Y.R.K.[dK].P.Y.R.[Cit].C.R}$PEPTIDE1,PEPTIDE1,4:R3-13:R3$$$V2.0) [listing 1 of 2 here]	–	7.46
–	Cc1cn([C@H]2C[C@H](N=[N+]=[N-])[C@@H](CO)O2)c(=O)[nH]c1=O [ZIDOVUDINE]	57	7.74
6.74	NC(N)=NCCC[C@@H]1NC(=O)[C@H](CCCN=C(N)N)NC(=O)[C@@H](Cc2ccc(O)cc2)NC(=O)C/C=C/[C@H](Cc2ccc3ccccc3c2)NC1=O	> 100	5.62
7.49	N=C(N)NCCC[C@@H]1NC(=O)[C@@H](Cc2ccc(O)cc2)NC(=O)CNC[C@H](Cc2ccc3ccccc3c2)NC(=O)[C@H](CCCN=C(N)N)NC1=O	> 100	6.01
8.35	N=C(N)NCCC[C@@H]1NC(=O)[C@@H](Cc2ccc(O)cc2)NC(=O)NC(=O)[C@H](Cc2ccc3ccccc3c2)NC(=O)[C@H](CCCN=C(N)N)NC1=O	> 100	7.14
–	NCCCC[C@@H]1NC(=O)[C@H](CCCN=C(N)N)NC(=O)[C@H](Cc2ccc(O)cc2)NC(=O)[C@@H](NC(=O)[C@H](Cc2ccc3ccccc3c2)NC(=O)[C@H](CCCN=C(N)N)NC(=O)[C@@H](N)CCCN=C(N)N)CSSC[C@@H](C(=O)N[C@@H](CCCN=C(N)N)C(=O)O)NC(=O)[C@H](CCCNC(N)=O)NC(=O)[C@H](CCCN=C(N)N)NC(=O)[C@H](Cc2ccc(O)cc2)NC(=O)[C@@H]2CCCN2C(=O)[C@@H](CCCCN)NC1=O (HELM PEPTIDE1{R.R.[O=C([C@H](Cc1ccc2ccccc2c1)N[*:1])[*:2]].C.Y.R.K.[dK].P.Y.R.[Cit].C.R}$PEPTIDE1,PEPTIDE1,4:R3-13:R3$$$V2.0) [listing 2 of 2 here]	> 10	–
4.68	N=C(N)NCCC[C@@H]1NC(=O)[C@@H](Cc2ccc(O)cc2)NC(=O)CNC(=O)[C@H](Cc2ccc3ccccc3c2)/C=C\[C@H](CCCN=C(N)N)NC1=O	> 100	5.04
< 4.51	N=C(N)NCCC[C@@H]1NC(=O)[C@@H](Cc2ccc(O)cc2)NC(=O)NC(=O)[C@@H](Cc2ccc3ccccc3c2)/C=C\[C@H](CCCN=C(N)N)NC1=O	> 100	5.62
